Holding throughout (assay type): functional
Test [1] concerns Rattus norvegicus. The test is described as follows: Maximum fall in blood pressure was evaluated at an oral dose of 0.3 mg/kg in (SHR) spontaneous hypertensive rats. In short, it runs like this:
(§1)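 Conscious spontaneously hypertensive rats (Okamoto-derived, 14–24 weeks old; systolic pressure >180 mmHg counted as hypertensive), six or more per dose level. Given orally by dosing needle into the esophagus as solution or suspension in 1% w/v methylcellulose. Systolic pressure read by tail cuff, each reading the mean of at least six recordings, taken before dosing and at intervals up to 6 h; maximum fall recorded.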

Test [2] deals with Rattus norvegicus. The experiment in a line: Maximum fall in blood pressure was evaluated at an oral dose of 1.0 mg/kg in (SHR) spontaneous hypertensive rats. In short, it runs like this:
as §1

In test [3] the test system is Rattus norvegicus. The test is described as follows: Maximum fall in blood pressure was evaluated at an oral dose of 0.1 mg/kg in (SHR) spontaneous hypertensive rats. In short, it runs like this: as §1
Test [4] concerns Rattus norvegicus. The experiment in a line: Maximum fall in blood pressure was evaluated at an oral dose of 10.0 mg/kg in (SHR) spontaneous hypertensive rats. In short, it runs like this: as §1
For test [5], the system named is Rattus norvegicus. The experiment in a line: Maximum fall in blood pressure was evaluated at an oral dose of 10 mg/kg in (SHR) spontaneous hypertensive rats. The gist of the method: as §1
For test [6], the system named is Rattus norvegicus. The test is described as follows: Maximum fall in blood pressure was evaluated at an oral dose of 3.0 mg/kg in (SHR) spontaneous hypertensive rats. In short, it runs like this:
as §1

Test [7] has as its system Rattus norvegicus. The experiment in a line: Maximum fall in blood pressure was evaluated at an oral dose of 0.03 mg/kg in (SHR) spontaneous hypertensive rats. The gist of the method:
as §1

Molecules are shown by their SMILES.

As for `CC1(C)C=C(N2CCCC2=O)c2cc(C#N)ccc2O1`, the Max fall in blood pressure in the test on Rattus norvegicus [1] was 47%.

Turning to `CC1(C)Oc2ccc(C#N)cc2C(N2CCSC2=O)[C@@H]1O` (stereo partly specified), the “Max fall in blood pressure” value with Rattus norvegicus [1] is on record as 27%; in the test on Rattus norvegicus [2], 30%.

Regarding `CC1(C)Oc2ccc(C#N)cc2C(N2CCNCC2=O)[C@@H]1O` (stereo partly specified), the “Max fall in blood pressure” value was determined as 53% with Rattus norvegicus [1] and 28% with Rattus norvegicus [3].

Turning to `CC1(C)Oc2ccc(C#N)cc2C(N2CCCCCC2=O)[C@@H]1O` (stereo partly specified), in the test on Rattus norvegicus [2], the “Max fall in blood pressure” value is recorded as 10%.

In the case of `CC1(C)Oc2ccc(C=O)cc2C(N2CCCC2=O)[C@@H]1O` (stereo partly specified), the “Max fall in blood pressure” value in the test with Rattus norvegicus [4] is 25%.

For the compound `CC1(C)Oc2c(cccc2[N+](=O)[O-])C(N2CCCC2=O)[C@@H]1O` (stereo partly specified), the “Max fall in blood pressure” value in the test with Rattus norvegicus [2] worked out at 7%.

Turning to `CC1(C)C=C(N2CCCCC2=O)c2cc(C#N)ccc2O1`, the “Max fall in blood pressure” value in the test on Rattus norvegicus [1] was determined as 25%; with Rattus norvegicus [2] it was 55%.

As to `CC(=O)Nc1cc2c(cc1[N+](=O)[O-])C(N1CCCC1=O)[C@H](O)C(C)(C)O2` (stereo partly specified), the entries for the “Max fall in blood pressure” value in the test with Rattus norvegicus [1] and with Rattus norvegicus [3] were 62% and 37%, respectively.

As for `CC1(C)Oc2ccc(C#N)cc2C(N2CC[N+](C)(C)CC2=O)[C@@H]1O.[I-]` (stereo partly specified), in the test with Rattus norvegicus [2], the “Max fall in blood pressure” value is 9%.

As for `COC(=O)c1ccc2c(c1)C(N1CCCCC1=O)[C@H](O)C(C)(C)O2` (stereo partly specified), the results for the “Max fall in blood pressure” value in the test on Rattus norvegicus [1] and in the test with Rattus norvegicus [2] were 13% and 42%, respectively.

Regarding `CC1(C)Oc2ccc(C#N)cc2C(N2CCCC2)[C@@H]1O` (stereo partly specified), the entries for the “Max fall in blood pressure” value in the test on Rattus norvegicus [1], in the test on Rattus norvegicus [2] and with Rattus norvegicus [3] were 21%, 29% and 8%, respectively.

As to `CC1(C)Oc2ccc(C#N)cc2C(N2CCCC2=O)[C@@H]1OC=O` (stereo partly specified), the “Max fall in blood pressure” value in the test with Rattus norvegicus [1] turned out to be 31%; in the test with Rattus norvegicus [2] it was 36%.

As for `CC1Oc2ccc([N+](=O)[O-])cc2C(N2CCCC2=O)[C@@H]1O` (stereo partly specified), in the test with Rattus norvegicus [4], the “Max fall in blood pressure” value amounted to 34%.

For `CC(=O)c1ccc2c(c1)C(N1CCCCC1=O)[C@H](O)C(C)(C)O2` (stereo partly specified), the “Max fall in blood pressure” value in the test with Rattus norvegicus [1] is reported as 29%; in the test on Rattus norvegicus [2] it was 66%.

On to `CC1(C)Oc2ccc(C#N)cc2C(N2CCCCCCC2=O)[C@@H]1O` (stereo partly specified), for which the “Max fall in blood pressure” value in the test on Rattus norvegicus [4] was 11%.

As to `CC1(C)Oc2ccc(C#N)cc2C(N2CCSCC2=O)[C@@H]1O` (stereo partly specified), the “Max fall in blood pressure” value with Rattus norvegicus [2] is 9%; with Rattus norvegicus [5] it was 12%.

As to `CC1(C)CC(N2CCCC2=O)c2cc(C#N)ccc2O1` (stereo unspecified), the “Max fall in blood pressure” value came to 15% in the test with Rattus norvegicus [2] and 45% with Rattus norvegicus [6].

Take `CC1(C)Oc2ccc(C#N)cc2C(N2OCCC2=O)[C@@H]1O` (stereo partly specified): the “Max fall in blood pressure” value in the test on Rattus norvegicus [4] is on record as 19%.

With `CC1(C)Oc2ccc(Cl)cc2C(N2CCCC2=O)[C@@H]1O` (stereo partly specified), the “Max fall in blood pressure” value amounted to 8% in the test on Rattus norvegicus [2] and 37% in the test on Rattus norvegicus [5].

Turning to `CC1(C)Oc2ccc([N+](=O)[O-])cc2C(N2CCCC2=O)[C@@H]1O` (stereo partly specified), the “Max fall in blood pressure” value in the test on Rattus norvegicus [1] was 27%; in the test on Rattus norvegicus [2] it was 63%.

Turning to `CC(=O)c1ccc2c(c1)C(N1CCCC1=O)[C@H](O)C(C)(C)O2` (stereo partly specified), the results for the “Max fall in blood pressure” value in the test with Rattus norvegicus [1] and in the test on Rattus norvegicus [2] were 33% and 56%, respectively.

With `COC(=O)c1ccc2c(c1)C(N1CCCC1=O)[C@H](O)C(C)(C)O2` (stereo partly specified), the “Max fall in blood pressure” value was 11% with Rattus norvegicus [1], 20% in the test with Rattus norvegicus [2] and 44% in the test on Rattus norvegicus [5].

As for `CC1(C)Oc2cc([N+](=O)[O-])c(N)cc2C(N2CCCC2=O)[C@@H]1O` (stereo partly specified), the “Max fall in blood pressure” value in the test on Rattus norvegicus [2] came out at 25%.

With `CC1(C)Oc2ccc(C#N)cc2C(N2CCCCC2=O)[C@@H]1O` (stereo partly specified), the “Max fall in blood pressure” value in the test with Rattus norvegicus [7] came out at 27%; with Rattus norvegicus [1], 49%; in the test with Rattus norvegicus [2], 59%; with Rattus norvegicus [3] it was 46%.

With `CC(=O)c1ccc2c(c1)C(N1CCCC1=O)=CC(C)(C)O2`, the “Max fall in blood pressure” value in the test on Rattus norvegicus [2] was determined as 48%.

For the compound `CC1(C)Oc2ccc(C#N)cc2C(N2CCCC2=O)[C@@H]1O` (stereo partly specified), the “Max fall in blood pressure” value in the test on Rattus norvegicus [1] is reported as 39%; in the test with Rattus norvegicus [2], 47%; in the test with Rattus norvegicus [3], 13%.

Regarding `CC(=O)c1ccc2c(c1)C(N1CCN(C(=O)c3ccc(F)cc3)CC1=O)[C@H](O)C(C)(C)O2` (stereo partly specified), the “Max fall in blood pressure” value in the test on Rattus norvegicus [4] worked out at 16%.

Turning to `CC1(C)Oc2ccc(C#N)cc2C(N2CCN(Cc3ccccc3)CC2=O)[C@@H]1O` (stereo partly specified), the “Max fall in blood pressure” value with Rattus norvegicus [1] is listed as 26%; in the test on Rattus norvegicus [2], 35%; in the test with Rattus norvegicus [3] it was 10%.

In the case of `CC1(C)C=C(N2CCSC2=O)c2cc(C#N)ccc2O1`, the “Max fall in blood pressure” value was determined as 9% in the test on Rattus norvegicus [1] and 27% in the test on Rattus norvegicus [2].

As for `CC(=O)Nc1cc2c(cc1[N+](=O)[O-])OC(C)(C)[C@@H](O)C2N1CCCC1=O` (stereo partly specified), the figures for the “Max fall in blood pressure” value with Rattus norvegicus [2] and with Rattus norvegicus [6] were 3% and 14%, respectively.

In the case of `CN1CCCN(C2=CC(C)(C)Oc3ccc(C#N)cc32)C1=O`, the “Max fall in blood pressure” value in the test with Rattus norvegicus [2] was determined as 29%.

Take `CC1(C)C=C(N2CCCCCC2=O)c2cc(C#N)ccc2O1`: the figures for the “Max fall in blood pressure” value in the test on Rattus norvegicus [2] and in the test on Rattus norvegicus [5] were 15% and 36%, respectively.

For the compound `CC1(C)Oc2ccc(C#N)cc2C(N2CCOCC2=O)[C@@H]1O` (stereo partly specified), the entries for the “Max fall in blood pressure” value in the test with Rattus norvegicus [1] and with Rattus norvegicus [2] were 26% and 27%, respectively.

Consider `CC1(C)C=C(N2CCCC2=O)c2cc([N+](=O)[O-])ccc2O1`, for which the “Max fall in blood pressure” value in the test on Rattus norvegicus [2] stood at 68%.

With `CC1(C)Oc2ccccc2C(N2CCCC2=O)[C@@H]1O` (stereo partly specified), the “Max fall in blood pressure” value with Rattus norvegicus [5] was 9%.

For the compound `CC1(C)Oc2cc([N+](=O)[O-])ccc2C(N2CCCC2=O)[C@@H]1O` (stereo partly specified), the “Max fall in blood pressure” value stood at 12% with Rattus norvegicus [1], 56% with Rattus norvegicus [2] and 68% with Rattus norvegicus [5].

Regarding `CC(=O)N1CCN(C2c3cc(C#N)ccc3OC(C)(C)[C@H]2O)C(=O)C1` (stereo partly specified), the “Max fall in blood pressure” value in the test on Rattus norvegicus [2] stood at 17%; in the test on Rattus norvegicus [6] it was 23%.

As to `CC1(C)Oc2ccc(C#N)cc2C(N2CCN(C(=O)c3ccco3)CC2=O)[C@@H]1O` (stereo partly specified), the figures for the “Max fall in blood pressure” value in the test on Rattus norvegicus [2] and in the test with Rattus norvegicus [6] were 15% and 43%, respectively.

As for `CC1(C)Oc2ccc(C#N)cc2C(N2CCN(C(=O)c3ccccc3)CC2=O)[C@@H]1O` (stereo partly specified), in the test on Rattus norvegicus [4], the “Max fall in blood pressure” value is listed as 14%.

`CN1CCCN(C2c3cc(C#N)ccc3OC(C)(C)[C@H]2O)C1=O` (stereo partly specified): the “Max fall in blood pressure” value in the test on Rattus norvegicus [2] came to 23%.

Regarding `CCCCN1CCN(C2c3cc(C#N)ccc3OC(C)(C)[C@H]2O)C(=O)C1` (stereo partly specified), the “Max fall in blood pressure” value with Rattus norvegicus [1] is on record as 48%; with Rattus norvegicus [2] it was 61%; in the test with Rattus norvegicus [3] it was 18%.

`CC1(C)Oc2ccc(C#N)cc2C(N2CCOC2=O)[C@@H]1O` (stereo partly specified): the “Max fall in blood pressure” value in the test with Rattus norvegicus [1] worked out at 20%; with Rattus norvegicus [2], 29%.

For `CC1(C)C=C(N2CCCC2=O)c2cc(Cl)ccc2O1`, the “Max fall in blood pressure” value in the test with Rattus norvegicus [4] is recorded as 36%.

In the case of `CC(=O)O[C@H]1C(N2CCCC2=O)c2cc(C#N)ccc2OC1(C)C` (stereo partly specified), the “Max fall in blood pressure” value in the test on Rattus norvegicus [2] is 30%; with Rattus norvegicus [6], 39%.

As for `CC1(C)Oc2ccc(C#N)cc2C(N2CCCC2=S)[C@@H]1O` (stereo partly specified), the figures for the “Max fall in blood pressure” value with Rattus norvegicus [1] and in the test with Rattus norvegicus [3] were 39% and 16%, respectively.

With `O=C1CCCN1C1c2cc([N+](=O)[O-])ccc2OC[C@H]1O` (stereo partly specified), the “Max fall in blood pressure” value with Rattus norvegicus [4] is 5%.

Regarding `CN1CCN(C2c3cc(C#N)ccc3OC(C)(C)[C@H]2O)C(=O)C1` (stereo partly specified), the “Max fall in blood pressure” value is 37% with Rattus norvegicus [1] and 20% in the test with Rattus norvegicus [3].

`CC1(C)Oc2ccc(C#N)cc2C(N2CCCC2=O)C1O` (single isomer, unassigned) [CROMAKALIM]: the “Max fall in blood pressure” value in the test with Rattus norvegicus [1] came to 47%; with Rattus norvegicus [3] it was 31%.

With `CC1(C)Oc2ccc(C#N)cc2[C@@H](N2CCCC2=O)[C@@H]1O` (single isomer, unassigned) [LEVCROMAKALIM], the “Max fall in blood pressure” value with Rattus norvegicus [2] came out at 23%; in the test on Rattus norvegicus [4], 46%.

As to `COC(=O)C1=C(C)NC(C)=C(C(=O)OC)C1c1ccccc1[N+](=O)[O-]` [NIFEDIPINE], the “Max fall in blood pressure” value is reported as 13% in the test on Rattus norvegicus [2], 36% in the test with Rattus norvegicus [4] and 27% with Rattus norvegicus [6].

Values taken from ChEMBL document CHEMBL1123265, “Synthesis and antihypertensive activity of 4-(cyclic amido)-2H-1-benzopyrans” (1986).
